Assay outcomes as filed in PubChem.
The list is a sample of the results.
HKDC1 act: HKDC1 hexokinase activators, primary screen, biochemical, fluorescence, uHTS; Q2TB90; recombinant HKDC1, G6PDH/diaphorase resazurin fluorescence; active compounds read low; activity change, negative = activation, % at 20 µM; actives 0.056% (n = 340,000); AID 493187, 2011;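 active = activation of 40% or more at 20 µM, a change of -40% or lower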
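Signal: coupled resazurin-to-resorufin fluorescence, Ex 525/Em 613 nm. Test system: in-house human HKDC1 enzyme, G6PDH and diaphorase coupling enzymes. Quantity: HKDC1 5 µg/mL. Timing: 90 min reaction at room temperature, dark.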
Starred values were filed as active, the others as inactive.

Screening CCN(CC)CCCNC(=O)c1c(O)c2ccccc2n(Cc2ccccc2)c1=O returned HKDC1 act 83.3.
NC(=O)c1ccc(N=Cc2c(O)n(Cc3ccco3)c(=O)[nH]c2=O)cc1 was read as HKDC1 act 36.2.
`COc1ccc(OC)c(N2C(=O)/C(=C/c3ccco3)C(=O)NC2=S)c1` gave HKDC1 act 82.3.
Screening Nc1c(Br)cc2c3c(cccc13)-c1ccccc1-2 returned HKDC1 act 70.5.
Screening Brc1ccc(C2N3CCCN23)cc1 (stereo not drawn) returned HKDC1 act -79.3*.
Screening Cn1c(=O)c2c(nc(N/N=C/c3c(O)n(C4CCCCC4)c(=S)[nH]c3=O)n2C)n(C)c1=O returned HKDC1 act -46.3*.
`Cn1ncnc2c(=O)n(C)c(=O)nc1-2` gave HKDC1 act 69.0.
O=C1C=CC(=O)C=C1 was read as HKDC1 act 48.3.
Screening COc1cc2c(cc1OC)-c1c(OC)c(OC)c(OC)c3ccnc(c13)C2=O returned HKDC1 act 49.5.
For CC[C@H](C)/C=C(C)/C=C/C1=CC2=C(Cl)C(=O)[C@](C)(OC(C)=O)C(=O)C2=CO1 the results were HKDC1 act 58.9.
